The entries come from a sample that favours hits as a whole.
CHOP inh: inhibitors of CHOP promoter induction, primary screen, cell-based, unfolded protein response, luciferase reporter. CHO-K1 CHOP-promoter luciferase, tunicamycin-induced, 15-18 h. inhibition, % at 10 µM. actives 3.8% (n = 220,000);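 active = compounds that reduced the stress-induced luciferase reporter signal by more than about 70% of percent inhibition, limit read from the data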;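 note: 0% = tunicamycin plus vehicle and 100% = wells without tunicamycin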
H9c2 protect: cardioprotection against H2O2-induced cell death, primary screen, uHTS, H9c2 cells, ATPLite luminescence; H9c2 cardiomyocytes, H2O2 injury protection, 2 h; protection from H2O2 cell death, % at 20 µM; actives 0.63% (n = 360,000); AID 588492, 2011;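 active = compounds giving at least 50% protection of heart cells from peroxide-induced death in the single-dose screen, raw or plate-pattern-corrected value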;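 note: 0% = DMSO wells with peroxide and 100% = DMSO wells without peroxide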
UPR XBP1 act: activators of adaptive XBP1 UPR arm, primary screen, cell-based, CHO-XBP1 luciferase reporter, luminescence, uHTS; IRE1-XBP1 UPR activation; percent of tunicamycin response, DMSO as zero; activation, % at 20 µM; actives 0.33% (n = 330,000);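 active = versus positive control, 20 µM dose yields 30% or more activation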;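 note: 100% = tunicamycin at 10 µg/mL and 0% = DMSO only wells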
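Assay system: CHO-XBP1 luciferase reporter cells; Schedule: 6 h treatment, 37 °C; Detection: glow luminescence from Steady-Glo reagent; Benchmarks: high control tunicamycin 10 µg/mL final, low control DMSO vehicle only.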
UPR CHOP act: activators of apoptotic CHOP UPR arm, primary screen, cell-based, CHO-CHOP luciferase reporter, luminescence, uHTS. UPR activation; percent of tunicamycin response over DMSO baseline. activation, % at 10 µM. actives 0.34% (n = 330,000). AID 449763, 2010;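 active = at 10 µM dose, activation of 40% or more, normalized to positive control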;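 note: 100% = tunicamycin at 10 µg/mL and 0% = DMSO alone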
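Test system: CHO-CHOP cells, stable luciferase reporter of PERK-eIF2a-CHOP signalling | Quantity: 500 CHO-CHOP cells per well | Buffer or medium: F12 plus 10% serum | Compound dosing: 10 µM single point, 0.5% DMSO | Schedule: 6 h compound treatment, 37 °C | Signal: Luciferase luminescence | Control set: Tunicamycin high control, DMSO low control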
hiPSC survival: enhancers of single-cell hiPSC survival, primary screen, ATPlite luminescence. actives 0.044% (n = 360,000). AID 602274, 2012. survival enhancement, % at 20 µM. 100% = ROCK inhibitor wells, 0% = DMSO; in the data active = survival enhancement above about 18%;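 note: cells exposed to compounds for 16 hours before the ATP read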
CHOP confirm: retest of CHOP induction inhibitors, confirmation, cell-based | shares compounds with CHOP inh | CHO-CHOP promoter luciferase reporter, tunicamycin-induced, luminescence | inhibition, % at 10 µM | actives 45% (n = 2,100);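 active = mean of three repeat readings of reporter signal inhibition above a set limit, cut at about 70% in these data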;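 note: 0% = tunicamycin plus vehicle and 100% = wells lacking tunicamycin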
CHOP UPR conf: activators of apoptotic CHOP UPR arm, confirmation, cell-based, CHO-CHOP luciferase reporter, single concentration; shares compounds with UPR CHOP act; CHO-CHOP cells, CHOP-luciferase reporter luminescence; percent of tunicamycin response, DMSO as zero; activation, % at 10 µM; actives 64% (n = 1,000); in the data active = activation above about 33%;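 note: 0% = DMSO wells and 100% = tunicamycin 10 µg/mL wells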
* hit, by the source's call.

`COC(=O)Cn1ccnc1[N+](=O)[O-]` gave H9c2 protect 0 and hiPSC survival 3.
Cc1ccc(/C=C2\CCC3=C2OC(N)=C(C#N)C3c2ccc(C)cc2)cc1 (stereo not given) was read as CHOP inh 98*, H9c2 protect -10, UPR XBP1 act 13, UPR CHOP act 92*, hiPSC survival 6, CHOP confirm -75 and CHOP UPR conf 81*.
`O=C(NC(c1ccccc1)C(Cl)Cl)c1ccccc1` (stereo not given) gave CHOP inh 15, H9c2 protect 6, UPR XBP1 act -1, UPR CHOP act 1 and hiPSC survival -1.
Screening CC(C)(C)S(=O)N1Cc2cc(C(=O)N3CCc4ccccc4C3)nc(-c3cccc(-c4ccncc4)c3)c2[C@H]1CCO (stereo not given in full) returned H9c2 protect 7 and hiPSC survival 0.
`CCOC(=O)/C(=C\c1ccc(Cl)cc1)c1nc2sc(C)c(C)c2c(=O)[nH]1` gave CHOP inh 107*, H9c2 protect -14, UPR XBP1 act -2, UPR CHOP act 59*, hiPSC survival 0, CHOP confirm -45 and CHOP UPR conf 198*.
Screening CC(C)c1ccccc1NC(=O)Cn1c(-c2ccccc2Cl)nc2ccccc21 returned CHOP inh 11, H9c2 protect 1, UPR XBP1 act -2, UPR CHOP act 2 and hiPSC survival 1.
For Cc1ccc(Sc2ccc(/C=C3/C(=O)NN(c4ccccc4)C3=O)o2)cc1 the results were CHOP inh 98*, H9c2 protect 1, UPR XBP1 act 4, UPR CHOP act 44*, hiPSC survival 0, CHOP confirm 36 and CHOP UPR conf 40*.
For CSc1nc2sc3c(c2c(=O)[nH]1)CCCC3 the results were CHOP inh 12, H9c2 protect -7, UPR XBP1 act 5, UPR CHOP act -1 and hiPSC survival 1.
`O=C(CN1CCN(C(=O)C2CCN(C(=O)/C=C/c3ccccc3)CC2)CC1)Nc1ccc(F)cc1` gave H9c2 protect 9 and hiPSC survival -1.
`Cn1c(-c2cccc(OCc3ccccc3)c2)nc2c1c(=O)[nH]c(=O)n2Cc1ccccc1` gave CHOP inh 106*, H9c2 protect -30, UPR XBP1 act 16, UPR CHOP act 76*, hiPSC survival -3, CHOP confirm 79* and CHOP UPR conf 144*.
COc1ccc(/C=C2\C(=O)ON=C2c2ccccc2)cc1 was read as H9c2 protect 9, UPR XBP1 act 3, UPR CHOP act 6 and hiPSC survival 1.
Screening Cc1ccc(-c2cc(NC(=O)CCl)n(-c3ccccc3)n2)cc1 returned H9c2 protect -10, UPR XBP1 act -1, UPR CHOP act 82*, hiPSC survival -3, CHOP confirm -150 and CHOP UPR conf 99*.
`COc1cc(S(=O)(=O)n2ccc(C)n2)c(C)cc1C` gave H9c2 protect -2 and hiPSC survival -1.
`O=C(Nc1cccc(N2C(=O)C=CC2=O)c1)c1cccs1` gave H9c2 protect -11, UPR XBP1 act -6, UPR CHOP act 124*, hiPSC survival 0 and CHOP UPR conf 12.
For COc1c(Cl)cc(Cl)cc1/C=C/C(=O)c1ccc(NC(=O)c2cccs2)cc1 the results were CHOP inh -116, H9c2 protect -19, UPR XBP1 act 12, UPR CHOP act 55*, hiPSC survival -2 and CHOP UPR conf 247*.
CCCCCCCCCCCCCCCCCC(=O)OC(CC(=O)O)C[N+](C)(C)C (stereo not given) was read as CHOP inh -8.

Screening results: PubChem BioAssay, several laboratories
